Consider two molecules from ChEMBL document CHEMBL3632461 (J Med Chem, 2015).

Series [1] relates to Cynomolgus monkey. In words: In vivo inhibition of MPO in LPS-stimulated po dosed cynomolgous monkey administered 1 hr post LPS challenge measured after 2 hrs. The format is functional, organism-based. As to conditions: Macaca fascicularis. The method in brief:
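Randomized crossover design in cynomolgus monkeys given iv LPS, then oral vehicle or compound (5, 20, 80 mg/kg) 1 h later. Heparinized plasma collected 2 h after dosing. Total MPO captured on anti-MPO antibody plates, plasma exchanged for drug-free medium, and residual activity read by Amplex Red peroxidation. EC₅₀ from a mixed-effect sigmoid model of exposure versus activity.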

Series [2] concerns Liver microsome. In words: Metabolic stability in NADPH-supplemented human liver microsomes assessed as GSH adduct formation. The class given is ADME. In outline: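 Incubation in NADPH-supplemented human liver microsomes or cryopreserved human hepatocytes, examined for glutathione adduct formation.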
(In general: Microsomes from liver hold many membrane-bound enzymes, among them those of drug oxidation.)

Series [3] addresses T1, Cytochrome P450 2D6 (Homo sapiens, UniProt P10635). In words: Time-dependent inhibition of CYP2D6 in human liver microsomes. The class given is ADME. In outline:
(§1)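 Time- and concentration-dependent CYP inhibition assessed by an IC₅₀ shift assay in human liver microsomes.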

A short description of series [4]: Fraction unbound in rat plasma at 2 uM by equilibrium dialysis method. The class given is ADME, cell-free. In outline:
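Compound at 2 μM in mouse, rat, dog, monkey or human plasma; unbound fraction measured by equilibrium dialysis and reported as a mean.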
On the technique in general: In equilibrium dialysis free small molecules cross a membrane that holds back macromolecules.

Series [5] can be described thus: Drug excretion in Beagle dog urine at 1 mg/kg, iv. The class given is ADME, organism-based, Canis lupus familiaris. As to conditions: read-out: Drug excretion. In outline: (§2)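 Male animals (beagle dogs 12 kg, Wistar-Han rats 250 g, cynomolgus monkeys 7 kg), fasted overnight and fed 1.0 or 2.0 h after dosing, water ad libitum. Dosed iv at 1 mg/kg in saline or 12% sulfobutyl ether β-cyclodextrin. Fraction of the iv dose excreted unchanged in urine.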

Series [6] in a line: Volume of distribution at steady state in cynomolgus monkey at 1 mg/kg, iv and 3 or 5 mg/kg, po. The class given is ADME, organism-based, Macaca fascicularis. As to conditions: in vivo, read-out: Vdss. The method in brief:
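Male mice, rats, dogs and cynomolgus monkeys, fasted overnight, fed after dosing. Intravenous dose 1 mg/kg in saline or 12% sulfobutyl ether β-cyclodextrin; oral arm 3 or 5 mg/kg in 0.5% methylcellulose. Steady-state volume derived from plasma concentration−time data; mean ± SD for n = 3, individual values for n = 2.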

In series [7] the target is T2, Cytochrome P450 3A4 (Homo sapiens, UniProt P08684). In words: Time-dependent inhibition of CYP3A4 in human liver microsomes. The class given is ADME. The method in brief:
as §1

Series [8] addresses Cytochrome P450 2C9 (Homo sapiens, UniProt P11712). In words: Time-dependent inhibition of CYP2C9 in human liver microsomes. The format is ADME. In outline: as §1
Series [9] concerns the target T2, Cytochrome P450 3A4. In words: Reversible inhibition of CYP3A4 in human liver microsomes by LC-MS/MS analysis. The class given is ADME. In outline: (§3)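 Reversible inhibition of the major CYP enzymes tested in human liver microsomes using established protocols.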
In series [10] the target is T1, Cytochrome P450 2D6. In words: Reversible inhibition of CYP2D6 dextromethorphan O-demethylase activity in human liver microsomes by LC-MS/MS analysis. The format is ADME. The method in brief:
as §3

Series [11] can be described thus: Elimination half life in CD-1 mouse at 1 mg/kg, iv and 3 or 5 mg/kg, po. As to conditions: in vivo. The format is ADME, organism-based. The method in brief:
(§4)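 Male CD-1 mice (25−35 g), cannulated Wistar-Han rats (250 g), beagle dogs (12 kg) and cynomolgus monkeys (7 kg), fasted overnight and fed 1.0 or 2.0 h after dosing. iv 1 mg/kg in saline or 12% sulfobutyl ether β-cyclodextrin; po 3 or 5 mg/kg in 0.5% methylcellulose. Parameters calculated from plasma concentration−time data; mean ± SD for n = 3, individual values for n = 2.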

The target of series [12] is T3, Cytochrome P450 2C8 (Homo sapiens, UniProt P10632).
T3 sequence (P10632 whole entry): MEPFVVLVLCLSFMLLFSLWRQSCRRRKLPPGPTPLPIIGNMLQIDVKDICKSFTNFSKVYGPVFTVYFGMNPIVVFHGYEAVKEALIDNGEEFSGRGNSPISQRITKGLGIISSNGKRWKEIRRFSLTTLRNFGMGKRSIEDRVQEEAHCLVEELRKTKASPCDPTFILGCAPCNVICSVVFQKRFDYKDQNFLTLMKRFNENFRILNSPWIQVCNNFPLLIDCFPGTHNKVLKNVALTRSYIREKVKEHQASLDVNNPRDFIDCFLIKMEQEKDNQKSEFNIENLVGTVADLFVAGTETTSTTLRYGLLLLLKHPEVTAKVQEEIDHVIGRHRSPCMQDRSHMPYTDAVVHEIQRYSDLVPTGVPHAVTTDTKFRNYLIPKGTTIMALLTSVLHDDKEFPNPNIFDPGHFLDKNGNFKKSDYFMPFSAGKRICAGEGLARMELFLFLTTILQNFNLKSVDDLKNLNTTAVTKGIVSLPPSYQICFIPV
In words: Reversible inhibition of CYP2C8 amodiaquine-N-deethylase activity in human liver microsomes by LC-MS/MS analysis. The format is ADME. The method in brief: as §3

The nature of series [13]: Oral bioavailability in CD-1 mouse at 3 or 5 mg/kg. The format is ADME, organism-based. As to conditions: in vivo. The method in brief: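 Male CD-1 mice, Wistar-Han rats, beagle dogs and cynomolgus monkeys, fasted overnight and fed after dosing. Given po at 3 or 5 mg/kg in 0.5% methylcellulose, with an iv reference dose of 1 mg/kg. Bioavailability derived from plasma concentration−time data; mean ± SD (n = 3) or individual values (n = 2).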

Series [14] can be described thus: Plasma clearance in CD-1 mouse at 1 mg/kg, iv and 3 or 5 mg/kg, po. The class given is ADME, organism-based. The method in brief:
as §4

In series [15] the target is T4, Cytochrome P450 1A2 (Homo sapiens, UniProt P05177).
T4 sequence (P05177 whole entry): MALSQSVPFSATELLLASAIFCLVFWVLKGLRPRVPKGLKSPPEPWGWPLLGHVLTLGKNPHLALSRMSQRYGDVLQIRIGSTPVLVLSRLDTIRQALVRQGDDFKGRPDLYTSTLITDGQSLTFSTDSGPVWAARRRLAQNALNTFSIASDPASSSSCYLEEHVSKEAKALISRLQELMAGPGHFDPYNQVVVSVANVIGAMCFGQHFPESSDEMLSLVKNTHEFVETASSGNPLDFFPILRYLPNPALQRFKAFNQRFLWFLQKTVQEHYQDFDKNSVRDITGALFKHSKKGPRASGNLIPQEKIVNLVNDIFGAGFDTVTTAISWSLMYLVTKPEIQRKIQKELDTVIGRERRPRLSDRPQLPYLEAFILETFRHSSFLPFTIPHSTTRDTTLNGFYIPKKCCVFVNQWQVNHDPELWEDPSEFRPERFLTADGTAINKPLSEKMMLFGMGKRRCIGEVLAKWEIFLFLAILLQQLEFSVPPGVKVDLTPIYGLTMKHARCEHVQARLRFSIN
In words: Reversible inhibition of CYP1A2 phenacetin O-deethylase activity in human liver microsomes by LC-MS/MS analysis. The format is ADME. The method in brief: as §3

In series [16] the target is Cytochrome P450 2C19 (Homo sapiens, UniProt P33261). In words: Reversible inhibition of CYP2C19 (S)-Mephenytoin 4'-hydroxylase activity in human liver microsomes by LC-MS/MS analysis. The class given is ADME. The method in brief:
as §3

Series [17] is described as follows: Drug excretion in cynomolgus monkey urine at 1 mg/kg, iv. The format is ADME, organism-based, Macaca fascicularis. As to conditions: read-out: Drug excretion. The method in brief:
as §2

Series [18] in a line: Retention time of the compound in sodium phosphate buffer at 10 uM after 60 mins by LC-MS/MS analysis in presence of H2O2. The class given is physicochemical. The conditions noted are these: 1 h.

pEC50, pIC50: −log10 of the molar value. Some results are limits rather than exact numbers.

T2 sequence (P08684 whole entry): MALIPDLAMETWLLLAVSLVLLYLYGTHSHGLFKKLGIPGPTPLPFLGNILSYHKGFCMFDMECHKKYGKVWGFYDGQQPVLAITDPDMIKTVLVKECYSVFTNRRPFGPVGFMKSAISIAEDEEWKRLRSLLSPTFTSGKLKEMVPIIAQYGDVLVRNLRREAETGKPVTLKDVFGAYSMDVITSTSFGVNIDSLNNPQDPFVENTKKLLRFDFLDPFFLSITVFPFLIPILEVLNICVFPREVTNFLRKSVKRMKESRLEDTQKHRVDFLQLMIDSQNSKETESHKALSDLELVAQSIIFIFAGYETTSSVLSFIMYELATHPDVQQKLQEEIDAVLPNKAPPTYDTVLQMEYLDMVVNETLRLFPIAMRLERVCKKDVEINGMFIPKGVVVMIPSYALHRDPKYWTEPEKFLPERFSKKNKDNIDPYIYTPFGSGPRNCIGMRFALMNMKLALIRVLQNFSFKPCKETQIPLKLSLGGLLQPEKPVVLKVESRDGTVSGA
T1 sequence (P10635 whole entry): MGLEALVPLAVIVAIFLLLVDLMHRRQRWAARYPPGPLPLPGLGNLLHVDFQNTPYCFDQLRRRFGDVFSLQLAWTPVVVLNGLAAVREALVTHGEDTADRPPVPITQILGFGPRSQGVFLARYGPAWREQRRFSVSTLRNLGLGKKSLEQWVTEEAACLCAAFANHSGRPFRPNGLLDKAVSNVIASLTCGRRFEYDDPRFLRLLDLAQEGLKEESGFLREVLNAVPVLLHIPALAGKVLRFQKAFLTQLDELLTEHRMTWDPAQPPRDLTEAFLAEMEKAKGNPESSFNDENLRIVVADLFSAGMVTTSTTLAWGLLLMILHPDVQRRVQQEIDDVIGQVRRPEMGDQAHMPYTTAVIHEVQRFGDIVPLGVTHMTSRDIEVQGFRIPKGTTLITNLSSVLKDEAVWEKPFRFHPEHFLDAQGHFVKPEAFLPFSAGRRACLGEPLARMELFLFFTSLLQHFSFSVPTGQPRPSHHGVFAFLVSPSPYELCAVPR
Cytochrome P450 2C19, sequence (P33261 whole entry): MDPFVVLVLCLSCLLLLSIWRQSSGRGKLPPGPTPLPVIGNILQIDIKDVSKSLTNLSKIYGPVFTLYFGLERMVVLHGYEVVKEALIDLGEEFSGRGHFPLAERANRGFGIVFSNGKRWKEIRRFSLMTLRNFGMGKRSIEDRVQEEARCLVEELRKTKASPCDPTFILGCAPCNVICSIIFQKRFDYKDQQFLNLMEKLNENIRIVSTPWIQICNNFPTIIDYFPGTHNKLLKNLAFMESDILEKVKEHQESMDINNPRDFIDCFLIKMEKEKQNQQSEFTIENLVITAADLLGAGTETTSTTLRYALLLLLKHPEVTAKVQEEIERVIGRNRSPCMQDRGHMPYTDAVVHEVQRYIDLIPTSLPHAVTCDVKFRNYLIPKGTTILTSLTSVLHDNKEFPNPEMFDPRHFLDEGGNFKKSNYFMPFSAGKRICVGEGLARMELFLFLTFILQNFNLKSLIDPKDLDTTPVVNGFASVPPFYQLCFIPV
Cytochrome P450 2C9, sequence (P11712 whole entry): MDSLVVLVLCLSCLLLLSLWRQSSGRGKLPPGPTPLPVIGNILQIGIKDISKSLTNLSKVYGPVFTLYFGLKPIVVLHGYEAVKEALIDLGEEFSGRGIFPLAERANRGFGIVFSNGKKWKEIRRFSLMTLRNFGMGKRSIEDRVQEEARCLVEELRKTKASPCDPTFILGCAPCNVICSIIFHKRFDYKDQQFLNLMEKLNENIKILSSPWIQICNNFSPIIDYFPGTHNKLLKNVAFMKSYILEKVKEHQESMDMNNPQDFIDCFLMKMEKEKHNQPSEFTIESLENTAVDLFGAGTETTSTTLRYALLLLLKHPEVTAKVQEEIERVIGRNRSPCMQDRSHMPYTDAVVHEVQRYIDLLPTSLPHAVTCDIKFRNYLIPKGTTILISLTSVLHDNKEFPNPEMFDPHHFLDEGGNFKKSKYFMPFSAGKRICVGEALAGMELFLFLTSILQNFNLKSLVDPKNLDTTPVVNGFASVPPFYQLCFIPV

The pEC50 is −log10 of the EC50, conventionally taken in molar units. The pIC50 is the IC50 on a negative log10 scale, so that one unit is a factor of ten. A word on the fraction unbound: it is the share of the substance not bound to proteins or other matrix. As usually defined, the half-life is how long it takes for the measured level to halve. As usually defined, the bioavailability is the share of a dose that reaches the circulation, judged against a reference dose that is usually intravenous. Turning to `COc1ccc(Cl)cc1-c1cc(=O)[nH]c(=S)n1CC(N)=O` [PF-06282999], in series [1], the pEC50 is 5.42. Also, the Stability result in series [2] is recorded as “Stable”. Besides, the pIC50 in series [3], in series [7], in series [8], in [9], in [10] and in [12] was less than 4.00 each time. For the same molecule, the pIC50 in series [15] and in series [16] was less than 4.00 each time. For the same molecule, the fraction unbound at 2 µM in series [4] came to 0.447. Further, the dose excreted in [5] and in series [17] was 26% each time. Also, in series [6], the Vd worked out at 1.09 L/kg. Moreover, the half-life in series [11] is 1.36 h. Further, the bioavailability in series [13] is 100%. In series [14], this molecule displayed a clearance of 10.1 mL/min/kg.

In the case of `COc1ccc(-c2cc(=O)[nH]c(=S)n2CCO)c(OC)c1`, the Retention_time in [18] came to 17.49 min.
